# Results from ChEMBL document CHEMBL1833924, “HLE-inhibitory alkaloids with a polyketide skeleton from the marine-derived fungus Coniothyrium cereale” (J Nat Prod, 2011).
# Calls of active or inactive are those of the source. The rule behind the calls is not given here.
# Tests used:
# [1] = Inhibition of bovine Chymotrypsin; set-up: species or system Bos taurus
# [2] = Inhibition of porcine cholesterol esterase; set-up: species or system Sus scrofa
# Mycolicibacterium phlei [3] = experiment: Antibacterial activity against Mycobacterium phlei assessed as zone of inhibition at 20 ug/disk after 24 hrs by agar diffusion assay; format: functional; details: read-out: DIZ
# How it was run: (§1)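 Paper discs loaded at 20 μg/disk were placed on agar seeded with each bacterium (Mycobacterium phlei, Staphylococcus aureus or Escherichia coli). Read-out was the diameter of the inhibition zone, recorded in mm.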
# Prothrombin = Prothrombin (Homo sapiens, UniProt P00734); experiment: Inhibition of human thrombin
# Acetylcholinesterase = Acetylcholinesterase (Electrophorus electricus, UniProt O42275); experiment: Inhibition of electric eel AChE
# Papain = molecular target: T1, Papain (Carica papaya, UniProt P00784); experiment: Inhibition of Carica papaya papain
# T1 sequence (P00784 whole entry): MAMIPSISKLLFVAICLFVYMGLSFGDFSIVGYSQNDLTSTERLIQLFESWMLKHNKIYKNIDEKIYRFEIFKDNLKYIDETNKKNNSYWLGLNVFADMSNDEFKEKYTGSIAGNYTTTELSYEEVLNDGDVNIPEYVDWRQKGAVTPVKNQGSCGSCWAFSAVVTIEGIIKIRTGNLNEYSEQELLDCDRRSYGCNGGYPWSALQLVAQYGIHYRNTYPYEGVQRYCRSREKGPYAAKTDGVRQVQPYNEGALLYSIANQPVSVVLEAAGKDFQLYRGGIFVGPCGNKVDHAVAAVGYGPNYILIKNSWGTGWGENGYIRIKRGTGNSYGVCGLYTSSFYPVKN
# Staphylococcus aureus [4] = experiment: Antibacterial activity against Staphylococcus aureus assessed as zone of inhibition at 20 ug/disk after 24 hrs by agar diffusion assay; format: functional; details: read-out: DIZ; how it was run: as §1
# L929 [5] = experiment: Cytotoxicity against mouse L929 cells after 5 days by MTT assay; format: cell-based; details: L929, 120 h
# How it was run: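 MTT viability assay run on mouse fibroblast cells; result expressed as IC50 (μM).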
# [6] = Inhibition of bovine trypsin; set-up: species or system Bos taurus
# Neutrophil elastase = molecular target: T2, Neutrophil elastase (Homo sapiens, UniProt P08246); experiment: Inhibition of human leukocyte elastase using MeOSuc-Ala-Ala-Pro-Val-para-nitroanilide chromogenic substrate after 10 mins spectrophotometrically
# T2 sequence (P08246 whole entry): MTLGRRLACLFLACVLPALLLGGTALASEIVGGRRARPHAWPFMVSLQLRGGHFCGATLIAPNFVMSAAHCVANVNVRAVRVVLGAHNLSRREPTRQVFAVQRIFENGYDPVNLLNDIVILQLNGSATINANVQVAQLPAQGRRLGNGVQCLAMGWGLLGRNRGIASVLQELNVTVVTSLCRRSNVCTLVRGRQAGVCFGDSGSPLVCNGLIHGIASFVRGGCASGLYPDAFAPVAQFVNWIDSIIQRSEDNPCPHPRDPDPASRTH
# How it was run: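 Human leukocyte elastase enzyme inhibition assay; IC50 (μM) determined and reported as mean ± spread.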
# Escherichia coli [7] = experiment: Antibacterial activity against Escherichia coli assessed as zone of inhibition at 20 ug/disk after 24 hrs by agar diffusion assay; format: functional; details: read-out: DIZ; how it was run: as §1
# Staphylococcus aureus [8] = experiment: Antibacterial activity against Staphylococcus aureus at 20 uL after 24 hrs by agar diffusion assay; format: functional, organism-based
# Escherichia coli [9] = experiment: Antibacterial activity against Escherichia coli at 20 ug/disk after 24 hrs by agar diffusion assay
# Mycolicibacterium phlei [10] = experiment: Antibacterial activity against Mycobacterium phlei at 20 uL after 24 hrs by agar diffusion assay; format: functional, organism-based
# L929 [11] = experiment: Cytotoxicity against mouse L929 cells at 60 uL after 5 days by MTT assay; format: cell-based; details: l929, 120 h
# Chain of Acetylcholinesterase (O42275 whole entry): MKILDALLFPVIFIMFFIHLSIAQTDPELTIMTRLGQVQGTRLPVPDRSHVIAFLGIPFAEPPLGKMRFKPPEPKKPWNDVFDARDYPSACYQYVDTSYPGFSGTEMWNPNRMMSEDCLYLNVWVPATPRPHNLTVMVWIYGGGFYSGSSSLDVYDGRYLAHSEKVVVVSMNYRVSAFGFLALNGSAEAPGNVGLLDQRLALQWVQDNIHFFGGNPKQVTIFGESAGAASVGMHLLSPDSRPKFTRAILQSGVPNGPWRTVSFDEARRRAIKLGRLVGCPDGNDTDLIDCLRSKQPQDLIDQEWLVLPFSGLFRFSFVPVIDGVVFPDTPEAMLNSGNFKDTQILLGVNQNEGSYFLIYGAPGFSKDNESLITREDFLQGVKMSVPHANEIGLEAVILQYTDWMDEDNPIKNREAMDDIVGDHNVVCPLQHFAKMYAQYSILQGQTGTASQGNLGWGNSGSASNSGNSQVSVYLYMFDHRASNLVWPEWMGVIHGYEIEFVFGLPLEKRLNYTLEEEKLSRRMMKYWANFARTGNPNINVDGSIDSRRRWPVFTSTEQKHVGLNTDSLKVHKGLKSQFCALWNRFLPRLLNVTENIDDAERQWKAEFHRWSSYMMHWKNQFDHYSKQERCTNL
compound,measurement,setting,value
Cc1cc(O)cc2c1C1=C(C(=O)C2=O)C(C)(C)[C@H](C)O1,IC50,[1],> 50 µM
same,IC50,[2],> 50 µM
same,zone of inhibition at 20 µg/disc,Mycolicibacterium phlei [3],18 mm
same,IC50,Prothrombin,> 50 µM
same,IC50,Acetylcholinesterase,> 50 µM
same,IC50,Papain,> 50 µM
same,zone of inhibition at 20 µg/disc,Staphylococcus aureus [4],14 mm
same,IC50,L929 [5],7.5 µM
same,IC50,[6],> 50 µM
same,IC50,Neutrophil elastase,> 20 µM
same,zone of inhibition at 20 µg/disc,Escherichia coli [7],12 mm
C[C@@H]1OC2=C(C(=O)C(=N)c3c(O)c(O)cc(C=O)c32)C1(C)C,Activity,Staphylococcus aureus [8],inactive
same,IC50,[1],> 50 µM
same,Activity,Escherichia coli [9],inactive
same,IC50,[2],> 50 µM
same,IC50,Prothrombin,> 50 µM
same,IC50,Acetylcholinesterase,> 50 µM
same,IC50,Papain,> 50 µM
same,Activity,Mycolicibacterium phlei [10],inactive
same,Activity,L929 [11],Non-toxic
same,IC50,[6],> 50 µM
same,IC50,Neutrophil elastase,3.01 µM
Cc1cc(O)c2c3c(c(O)c4c(c13)O[C@@H](C)C4(C)C)NC2=O,Activity,Staphylococcus aureus [8],inactive
same,IC50,[1],> 50 µM
same,Activity,Escherichia coli [9],inactive
same,IC50,[2],> 50 µM
same,IC50,Prothrombin,> 50 µM
same,IC50,Acetylcholinesterase,> 50 µM
same,IC50,Papain,> 50 µM
same,Activity,Mycolicibacterium phlei [10],inactive
same,Activity,L929 [11],Non-toxic
same,IC50,[6],> 50 µM
same,IC50,Neutrophil elastase,9.28 µM
